{"source": "ChEMBL document CHEMBL4354867", "about": "“Validation and Characterization of Five Distinct Novel Inhibitors of Human Cytomegalovirus” (J Med Chem, 2020)", "format_in_all_cases": "functional, organism-based", "key": {"Human gammaherpesvirus 4": {"test_system": "Human gammaherpesvirus 4", "experiment": "Antiviral activity against EBV infected in human AKATA cells assessed as reduction in IgG-induced lytic virus replication measured at 48 hrs post-lytic induction by qRT-PCR analysis", "details": "human gammaherpesvirus 4, 48 h; read-out: EC50"}, "Human betaherpesvirus 5 [1]": {"test_system": "Human betaherpesvirus 5", "experiment": "Antiviral activity against HCMV TB40 infected in human HFF cells assessed as reduction in plaque formation treated with compound following viral infection and incubated for 8 to 10 days by crystal violet staining based assay", "details": "Human betaherpesvirus 5, TB40, HFF"}, "Human betaherpesvirus 5 [2]": {"test_system": "Human betaherpesvirus 5", "experiment": "Antiviral activity againstpp28-luciferase expressing HCMV Towne infected in human HFF cells assessed as reduction in viral replication treated with compound following viral infection at MOI of 1 PFU/cells measured after 3 days in presence of GCV by luciferase reporter gene assay", "details": "Human betaherpesvirus 5, strain Towne, 72 h", "in_short": "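HFFs in 96-well plates were infected with pp28-luciferase Towne HCMV, in which luciferase is driven by the UL99 late promoter, at MOI 1. A dose-response of each drug alone gave its EC₅₀. Combinations started at twice each EC₅₀ in DMEM with 4% FBS, followed by two-fold serial dilutions, and were added after infection. Luciferase was read in cell lysates at 72 hpi. The Bliss ratio is observed over expected inhibition.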"}, "Human betaherpesvirus 5 [3]": {"test_system": "Human betaherpesvirus 5", "experiment": "Inhibition of viral protein expression in HCMV Towne infected in human HFF cells assessed as reduction in pp65 expression at 3 uM treated with compound for 24 hrs followed by viral infection at MOI of 0.01 PFU/cell measured at 72 hrs post infection by Western blot analysis", "details": "strain Towne", "in_short": "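HFFs pretreated with compound, then infected with HCMV Towne at MOI 1, 0.1 or 0.01. Viral proteins in cell lysates detected at 72 hpi by SDS-PAGE (8–10%), PVDF transfer and chemiluminescent immunoblot. Images from a representative experiment.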"}, "Human betaherpesvirus 5 [4]": {"test_system": "Human betaherpesvirus 5", "experiment": "Antiviral activity against HCMV Towne infected in human HFF cells assessed as reduction in viral entry into host cell by measuring nuclear localization of pp65 at 3 uM treated with compound for 24 hrs followed by viral infection at MOI of 0.1 PFU/cell measured at 2 hrs post infection by immunofluorescence microscopy", "details": "strain Towne", "in_short": "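HFFs on chamber slides pretreated 24 h with compound diluted in serum-free medium, then infected with HCMV Towne for 2 h. Heparin 30 μM as positive entry-block control. Cells methanol-fixed, then stained with anti-pp65 (1:50) and rhodamine anti-mouse IgG, with DAPI. Nuclear pp65 viewed by fluorescence microscopy at 40x; repeated three times.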"}, "Human betaherpesvirus 5 [5]": {"test_system": "Human betaherpesvirus 5", "experiment": "Inhibition of viral protein expression in HCMV Towne infected in human HFF cells assessed as reduction in UL84 expression at 3 uM treated with compound following viral infection at MOI of 1 PFU/cell measured at 72 hrs post infection by Western blot analysis", "details": "strain Towne", "in_short": "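HFFs infected with HCMV Towne (MOI 1), then treated with compound. Lysates taken at 72 hpi, equal protein loaded on 8–10% Tris-glycine SDS-PAGE and transferred to PVDF. Primary antibodies overnight at 4 °C, HRP secondary, chemiluminescent detection; β-actin as loading control.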"}, "Human betaherpesvirus 5 [6]": {"test_system": "Human betaherpesvirus 5", "experiment": "Antiviral activity against GCV-resistant HCMV Towne infected in human HFF cells assessed as reduction in plaque formation at 0.1 to 10 uM treated with compound for 24 hrs followed by viral infection at MOI of […] and measured after 10 days by crystal violet staining based assay", "details": "strain Towne", "in_short": "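Overlay of DMEM with 0.5% carboxymethylcellulose and 4% FBS, 37 °C. After 10 days plaques stained with crystal violet and counted. Data are mean ± SD of triplicates from a representative experiment.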"}}, "note": "Activity calls are given as the source filed them. No cut-off for these calls is given here.", "data": [{"smiles": "COc1ccc(Cl)cc1C(=O)Nc1ccc(NC(=O)c2ccco2)cc1", "values": [{"measurement": "EC50", "setting": "Human gammaherpesvirus 4", "result": "> 10000", "unit": "nM"}, {"measurement": "EC50", "setting": "Human betaherpesvirus 5 [1]", "result": 120, "unit": "nM"}, {"measurement": "EC50", "setting": "Human betaherpesvirus 5 [2]", "result": 720, "unit": "nM"}, {"measurement": "inhibition", "setting": "Human betaherpesvirus 5 [3]", "result": "Active"}, {"measurement": "Activity", "setting": "Human betaherpesvirus 5 [4]", "result": "Active"}, {"measurement": "inhibition", "setting": "Human betaherpesvirus 5 [5]", "result": "inactive"}, {"measurement": "Activity", "setting": "Human betaherpesvirus 5 [6]", "result": "Active"}]}]}
